Source: PubChem BioAssay
An excerpt weighted towards active compounds, which were near 9.4% of everything screened.
T cruzi repl – T. cruzi replication inhibition; T. cruzi beta-gal in NIH3T3, luminescence, 90 h; inhibition, % (test concentration not listed); 1.4% of 300,000 active; AID 1885;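 active = mean inhibition across valid replicates above about 55%, limit read from the data; inconclusive = mean below that limit but half or more replicates reach it; inactive = mean below it, under half of replicates reach it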;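 note: signal also drops with host cell toxicity which is not excluded here; higher percent means less beta-gal luminescence so fewer parasites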
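Material: NIH/3T3 host cells with β-galactosidase reporter T. cruzi; Input: 5,000 host fibroblasts per well; Medium: DMEM, 2% fetal bovine serum; Compound: 50 nL DMSO compound solution per well; Schedule: 3 h host attachment, then at least 90 h co-culture; Detection: luminescent β-galactosidase signal after 60 min lysis.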
Mdm2 MdmX PPI – disrupts the human Mdm2-MdmX interaction. AID 485346. inhibition, % at 8 µM. SaOS-2 split-luciferase Mdm2/MdmX complementation, luminescence. 3% of 330,000 active;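 active = inhibition of at least 50% at 8 µM in the primary screen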
Target sequence (O15151 whole entry, looked up): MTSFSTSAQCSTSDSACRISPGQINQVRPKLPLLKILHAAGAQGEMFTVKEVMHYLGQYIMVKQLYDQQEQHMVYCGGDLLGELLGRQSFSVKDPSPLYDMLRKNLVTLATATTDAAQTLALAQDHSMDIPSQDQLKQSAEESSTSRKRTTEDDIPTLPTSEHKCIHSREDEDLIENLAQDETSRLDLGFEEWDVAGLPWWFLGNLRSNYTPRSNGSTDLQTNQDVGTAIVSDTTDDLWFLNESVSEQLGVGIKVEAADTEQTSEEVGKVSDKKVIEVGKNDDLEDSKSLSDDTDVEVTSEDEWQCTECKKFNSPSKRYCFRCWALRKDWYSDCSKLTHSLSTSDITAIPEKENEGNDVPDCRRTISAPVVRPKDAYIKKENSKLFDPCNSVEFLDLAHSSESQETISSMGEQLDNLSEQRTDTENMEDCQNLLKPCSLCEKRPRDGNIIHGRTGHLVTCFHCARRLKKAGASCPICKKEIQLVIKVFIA
Target sequence (Q00987 whole entry, looked up): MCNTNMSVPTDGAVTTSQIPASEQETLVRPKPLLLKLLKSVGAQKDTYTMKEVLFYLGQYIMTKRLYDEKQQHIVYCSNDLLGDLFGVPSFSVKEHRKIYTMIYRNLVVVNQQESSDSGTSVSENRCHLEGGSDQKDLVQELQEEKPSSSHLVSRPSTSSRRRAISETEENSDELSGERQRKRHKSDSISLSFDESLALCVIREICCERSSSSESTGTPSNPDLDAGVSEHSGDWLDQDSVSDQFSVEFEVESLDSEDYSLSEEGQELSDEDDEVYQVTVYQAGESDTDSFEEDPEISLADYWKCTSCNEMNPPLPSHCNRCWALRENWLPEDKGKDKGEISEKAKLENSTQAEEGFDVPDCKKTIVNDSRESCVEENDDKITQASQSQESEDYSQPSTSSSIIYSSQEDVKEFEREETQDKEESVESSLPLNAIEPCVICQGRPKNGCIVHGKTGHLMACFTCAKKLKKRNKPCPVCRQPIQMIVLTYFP
Beta cell apopt – beta cell apoptosis inhibition; INS-1E cytokine-induced death, ATP luminescence, 48 h; percent of positive-control rescue, neutral wells zero; protection from apoptosis, % (test concentration not listed); 0.8% of 300,000 active;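 active = Every replicate reaches about 75%, or at least half do and their mean reaches it too, limit read from the data; inconclusive = At least half of replicates reach the limit but their mean does not; inactive = Under half of replicates reach the limit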;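 note: higher means more ATP so stronger rescue from cytokine killing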
SKKanGAS inh – inhibitors of SKKanGAS S. pyogenes growth in kanamycin (SK-promoter or general growth effect) | BacTiter-Glo, 6 h | inhibition, % at 7.5 µM | 1.3% of 300,000 active | AID 1662;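 active = mean replicate score, as percent of positive control median, at least 50; inconclusive = mean below 50 but one replicate at or above 50; inactive = mean and every replicate below 50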;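 note: strain carries kanamycin resistance gene driven by streptokinase promoter and grows in 40 µg/ml kanamycin; loss of luminescence reflects streptokinase promoter inhibition or plain growth inhibition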
Lmaj promast – Leishmania major promastigote growth inhibition; Leishmania major promastigotes, resazurin fluorescence viability; inhibition, % at 10 µM; 9% of 200,000 active; AID 1063; in the data active = inhibition above about 50%;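 note: promastigotes grown with compound for 44 hours at 28 °C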
CSC inhib – cancer stem cell inhibition; cancer stem cell-like cells viability, luminescence; inhibition, % at 7.5 µM; 1.1% of 300,000 active; in the data active = inhibition above about 75%; inconclusive = no clear call, values can overlap the other calls; tested in HMLE shEcad cells
Mdm2-MdmX conf – confirmation of human Mdm2/MdmX interaction inhibitors. shares compounds with Mdm2 MdmX PPI. 55% of 10,000 active. inhibition, % at 8 µM. Mdm2-MdmX binding, luminescent assay; in the data active = inhibition above about 40%
FLuc counter – inhibits full-length luciferase, flagging false Mdm2/MdmX hits; shares compounds with Mdm2 MdmX PPI; SaOS-2 full-length luciferase counterscreen, luminescence; inhibition, % at 8 µM; 77% of 6,200 active; AID 504607;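 active = mean inhibition at 8 µM reaching about 37%, which flags the compound as non-specific, limit read from the data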;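 note: p53-null SaOS-2 cells with luciferase driven by a doxycycline-inducible promoter; compound on cells about two nights before reading with doxycycline added after day one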
Each line names hits and unclear results; the compound was inactive in the other large screens (follow-up assays come after a bar, where shown).

CCC(=O)NC(c1cc(Cl)c2cccnc2c1O)C(C)C (centres undefined)	Mdm2 MdmX PPI 53, Beta cell apopt 105 (no result: T cruzi repl, SKKanGAS inh, Lmaj promast) | Mdm2-MdmX conf 53 | FLuc counter inactive
Brc1ccccc1OCCN1CCCC1	none (no result: Beta cell apopt, Lmaj promast, CSC inhib)
COC(=O)CCS(=O)(=O)c1nc(-c2ccccc2)cc(C(F)(F)F)n1	Mdm2 MdmX PPI 83.7 (no result: CSC inhib) | Mdm2-MdmX conf 100.2 | FLuc counter 51.4
CCOC(=O)CS(=O)(=O)c1nc(-c2ccc(F)cc2)cc(C(F)(F)F)n1	Mdm2 MdmX PPI 100.3, CSC inhib 99.1 (no result: Beta cell apopt) | Mdm2-MdmX conf 98.1 | FLuc counter 51.5
CCOc1cc(NC(=O)C2CC2)c(OCC)cc1NC(=O)c1cc(OC)c(OC)c(OC)c1	Mdm2 MdmX PPI 62.2 (no result: Lmaj promast) | Mdm2-MdmX conf inactive
O=C1NC(=S)N/C1=C/c1cc2c(cc1[N+](=O)[O-])OCO2	Mdm2 MdmX PPI 54.6 (no result: Lmaj promast) | Mdm2-MdmX conf inactive
Cc1ccccc1C(=O)Nc1cccc(NC(=O)Cn2cnc3c(=O)n(C)c(=O)n(C)c32)c1	Mdm2 MdmX PPI 51 | Mdm2-MdmX conf inactive
COc1ccccc1NS(=O)(=O)c1cc(-c2cnc(C3CC3)o2)ccc1C	Mdm2 MdmX PPI 53 (no result: Lmaj promast) | Mdm2-MdmX conf 46 | FLuc counter 56
Fc1ccc(Nc2ccc3ccccc3n2)c(F)c1	none (no result: SKKanGAS inh)
CC(C)(C)NCCOCCOc1ccccc1-c1ccccc1	none
Cn1cc(/C=N/n2cnc3scc(-c4ccc(Cl)cc4)c3c2=O)c2ccccc21	Mdm2 MdmX PPI 73, Lmaj promast 59 | Mdm2-MdmX conf 63 | FLuc counter 63
Cc1ccc(C(=O)COC(=O)c2ccccc2NC(=O)c2ccccc2)cc1[N+](=O)[O-]	none
COc1ccc(N2CC(C(=O)N/N=C/c3ccc(C)cc3)CC2=O)cc1 (centres undefined)	Mdm2 MdmX PPI 52 | Mdm2-MdmX conf 62 | FLuc counter 53
CCn1cc(C(=O)O)c(=O)c2cc(F)c(N3CCNCC3)cc21	none (no result: Beta cell apopt, CSC inhib)
CCCCCCSc1ccc(-c2nc3ccc(Cl)cn3c2NCCCC)cc1OC	none (no result: T cruzi repl, Beta cell apopt, SKKanGAS inh, Lmaj promast, CSC inhib)
C=CCNC(=O)c1ccc([N+](=O)[O-])c(Cl)c1	none
CCN(CC)c1ccc(/C=N/NC(=O)c2ccc([N+](=O)[O-])cc2)cc1	none
c1ccc(C2(CN3CCNC[C@H]3Cc3cccc4ccccc34)CC2)cc1	Mdm2 MdmX PPI 52.8 (no result: Lmaj promast) | Mdm2-MdmX conf inactive | FLuc counter 91.0
C/C(=N\O)C1(C)N(O)C(C)(C)C(c2ccco2)=[N+]1[O-] (centres undefined)	none (no result: CSC inhib)
Cc1cccc(-n2ncc3c(=O)[nH]c(SCC(=O)NCCC4=CCCCC4)nc32)c1	Mdm2 MdmX PPI 90.4 (no result: T cruzi repl, SKKanGAS inh, Lmaj promast, CSC inhib) | Mdm2-MdmX conf inactive
O=C1C(c2ccccc2)=[N+]([O-])c2ccccc21	Mdm2 MdmX PPI 92.9, CSC inhib 81.8 (no result: Lmaj promast) | Mdm2-MdmX conf inactive
S=C(Nc1ccc(Cl)c(Cl)c1)NC1CCCCC1	Mdm2 MdmX PPI 85 | Mdm2-MdmX conf 50 | FLuc counter 62
Clc1ccc(Cn2cc(/C=N/n3cnnc3)c3ccccc32)c(Cl)c1	Mdm2 MdmX PPI 56.5 | Mdm2-MdmX conf inactive
CCC(=O)Nc1ccc(C(=O)CSc2nnc(-c3ccc(NS(=O)(=O)CC)cc3)o2)cc1OC	none (no result: Lmaj promast)
CC(=O)O[C@@]12CO[C@@H]1C[C@H](O)[C@@]1(C)C(=O)[C@H](O)C3=C(C)[C@@H](OC(=O)[C@H](O)[C@@H](NC(=O)OC(C)(C)C)c4ccccc4)C[C@](O)([C@@H](OC(=O)c4ccccc4)[C@H]21)C3(C)C	T cruzi repl 56.0, Mdm2 MdmX PPI 55.8 (no result: Beta cell apopt, Lmaj promast) | Mdm2-MdmX conf 62.0 | FLuc counter 52.6
COc1ccccc1C(C(=O)NC1CCCC1)N(C(=O)c1csnn1)C1CC1 (centres undefined)	none (no result: Lmaj promast)
C=CCC1(CC=C)CCCN1C(=O)C1CCC(=O)N(CCc2ccccc2)C1 (centres undefined)	none (no result: Lmaj promast)
CCN(CC)C(=O)[C@H]1CC(CC(=O)NCC23CC4CC(CC(C4)C2)C3)C(=O)N2CCc3c([nH]c4ccccc34)[C@]12C (some centres undefined)	Mdm2 MdmX PPI 69 (no result: T cruzi repl, Beta cell apopt, SKKanGAS inh, Lmaj promast, CSC inhib) | Mdm2-MdmX conf inactive
CCN(CC)C(=O)[C@H]1CC(CC(=O)NC/C=C(\C)CCC=C(C)C)C(=O)N2CCc3c([nH]c4ccc(OC)cc34)[C@]12C (some centres undefined)	Mdm2 MdmX PPI 87 (no result: T cruzi repl, Beta cell apopt, SKKanGAS inh, Lmaj promast, CSC inhib) | Mdm2-MdmX conf 45 | FLuc counter 59
COc1ccccc1Nc1cc(C(=O)N2CCc3ccccc3C2)c2ccccc2n1	none
COc1ccc(-c2cc(C(F)F)n3ncc(C(=O)Nc4cc(C)on4)c3n2)cc1	Mdm2 MdmX PPI 59.3 | Mdm2-MdmX conf inactive
CCc1ccc(NC(=O)CN(c2ccc(OC)cc2)S(=O)(=O)c2c(C)nn(C)c2C)cc1	none (no result: Lmaj promast)
CCOC(=O)c1c(C)nc2sc3c(=O)n(-c4ccc(C(C)=O)cc4)nnc3c2c1-c1ccc(Cl)cc1	Mdm2 MdmX PPI 72, Lmaj promast 54 | Mdm2-MdmX conf 50 | FLuc counter 49
COc1ccc(OC)c(N2C(=O)CC(NNC(=O)c3ccc4c(c3)OCO4)C2=O)c1 (centres undefined)	none (no result: T cruzi repl, SKKanGAS inh, Lmaj promast)
Cn1ncc2c(Nc3ccccc3Cl)nc(Nc3ccccc3Cl)nc21	Mdm2 MdmX PPI 54 (no result: Lmaj promast) | Mdm2-MdmX conf inactive
O=C1Oc2ccccc2C(=O)/C1=C\N1CCN(c2ccccc2)CC1	none
Cc1ccc(CNC(=O)Cc2ccc(NC3=NC4CS(=O)(=O)CC4S3)cc2)cc1 (centres undefined)	none (no result: Lmaj promast)
CC12CCC(=O)N1C(C(=O)N1CCN(S(=O)(=O)c3ccc(F)c(F)c3)CC1)CS2 (centres undefined)	none (no result: Lmaj promast)
CC1=CC(C)[C@H](/C=N/n2c(=O)[nH]c3c([nH]c4ccc(C)cc43)c2=O)C(C)C1 (some centres undefined)	Mdm2 MdmX PPI 86, CSC inhib 87 | Mdm2-MdmX conf inactive
CCc1nnc(NC(=O)CSc2nnc(-c3ccccc3O)o2)s1	none
COc1ccc(NC(=O)[C@H](Cc2c[nH]c3ccccc23)NC(=O)[C@@H]2Cc3ccccc3CN2)cc1	Mdm2 MdmX PPI 92.0 (no result: Beta cell apopt, Lmaj promast) | Mdm2-MdmX conf 72.8 | FLuc counter 38.6
COc1ccc(-n2c(SCC(=O)Nc3ccccc3C)nc(O)c(Cc3ccccc3)c2=O)cc1	none (no result: Lmaj promast)
O=C(N=C1SC2CS(=O)(=O)CC2N1c1ccc(F)cc1)C1CC1 (centres undefined)	none (no result: Lmaj promast)
CCc1sc(C(=O)Nc2nc(C)cs2)cc1C	none (no result: Beta cell apopt, Lmaj promast, CSC inhib)
COc1cccc(NC(=O)COC(=O)CCSc2ccccc2)c1	none (no result: T cruzi repl, SKKanGAS inh, Lmaj promast)
CCN(CC)CCNc1nc(-n2nc(C)cc2C)nc2sc3c(c12)CC(C)(C)OC3	T cruzi repl inconclusive, Mdm2 MdmX PPI 61.1 (no result: Lmaj promast) | Mdm2-MdmX conf inactive
C=CCOc1ccnc(-c2ccccc2)n1	none (no result: Mdm2 MdmX PPI, Lmaj promast)
Cc1noc(C)c1-c1nc(CS(=O)(=O)c2ccccc2)no1	none (no result: Beta cell apopt, Lmaj promast)
